# Published values of several laboratories.
# Protocols differ between the studies behind these lines.
# Target: Ephrin type-A receptor 4 (EPHA4, Homo sapiens, UniProt P54764)
SMILES,effect on,mode,method,concentration,measurement,result
N#CC1(c2ccccn2)CCN(Cc2cc(C(=O)N3CCCC3)c(=O)n3ccccc23)CC1,cell-free assay,,competition with immobilised ligand,1 µM,remaining binding,89%
Cc1cc(NC(=O)c2cccc3cc(-c4cccc5[nH]nc(N)c45)ccc23)ccc1F,enzyme activity,inhibitor,,0.1 µM,activity vs control,73%
Cn1nc(C(F)(F)F)cc1-c1cnc(N2CCc3cc(S(=O)(=O)Nc4c(F)cc(Cl)cc4F)cc(N4CCCC4=O)c32)nc1,cell-free assay,,competition with immobilised ligand,1 µM,remaining binding,97%
Cc1sc(C(=O)NC2COC2)cc1-n1cc(NC(=O)Nc2c(F)cccc2Cl)cn1,enzyme activity,inhibitor,,10 µM,remaining activity,116%
Cc1cnc(NC2CCOCC2)nc1-n1cnc(C(=O)NC(CN)c2cc(F)cc(Cl)c2)c1 (stereo not shown),enzyme activity,inhibitor,radiometric,1 µM,remaining activity,104%
CCN(CC)CCNC(=O)c1c(C)[nH]c(/C=C2\C(=O)Nc3ccc(F)cc32)c1C,enzyme activity,inhibitor,,10 µM,inhibition,46%
COc1cc2ncnc(Nc3ccc(Oc4ccccc4)cc3C)c2cc1OC,enzyme activity,inhibitor,,1 µM,inhibition,10%
O=C(NCCCC1CCCCC1)c1ccc(CNC(=O)c2cnn(-c3ccccc3)c2C(F)(F)F)cc1,cell-free assay,,competition with immobilised ligand,0.1 µM,remaining binding,70%
Nc1ncnc2occ(-c3ccc(NC(=O)Nc4cc(C(F)(F)F)ccc4F)cc3)c12,cell-free assay,,,20 µM,remaining signal,0%
O=C(NCc1ncc(C(F)(F)F)cc1Cl)c1ccc2c(c1)C1(CCS(=O)(=O)CC1)[C@@H](C1CC1)N2S(=O)(=O)c1ccc(F)cc1,cell-free assay,,competition with immobilised ligand,1 µM,remaining binding,97%
COc1cc(Nc2cnc(C#N)c(O[C@H](C)CN(C)C)n2)ncc1-c1cnn(C)c1,enzyme activity,inhibitor,radiometric,1 µM,remaining activity,73%
CS(=O)(=O)N1CCCC(NC(=O)[C@H](CCC2CCCCC2)NC(=O)c2ccc(CNC(=O)c3cnc4ccccn34)cc2)C1 (stereo partly shown),cell-free assay,,competition with immobilised ligand,0.1 µM,remaining binding,98%
O=C(Nc1cnn(-c2csc(C(=O)NC3COC3)c2)c1)Nc1ccccc1Cl,enzyme activity,inhibitor,,5 µM,remaining activity,100%
CN1CC(Oc2cnc(C#N)cc2-c2ccn3nc(NC(=O)C4CC4)cc3c2)C1,enzyme activity,inhibitor,,1 µM,inhibition,11%
Cc1ccc(Nc2nccc(N(C)c3ccc4c(C)n(C)nc4c3)n2)cc1S(N)(=O)=O,enzyme activity,inhibitor,,10 µM,inhibition,28%
O=C1Nc2ccc(Cl)cc2C1=Cc1cc(Cl)c(O)c(Cl)c1,cell-free assay,,,0.5 µM,remaining signal,93.1%
C[C@@H](c1cccc(C#N)c1)n1cc(Cl)cc(C(N)=O)c1=N,cell-free assay,,competition with immobilised ligand,1 µM,remaining binding,90%
CCCOc1ccc(OC)c(F)c1C(=O)c1ccc(C(=O)N[C@@H]2CNC[C@H]2NC(=O)c2ccc3[nH]ncc3c2)cc1,enzyme activity,inhibitor,,10 µM,remaining activity,82%
COc1cc(Cl)c(C(=O)N[C@@H](CN[C@H]2CC[C@@H](N)CC2)Cc2ccc(C#N)cc2)cc1-c1ccc(CN[C@H](C)c2ccc(C)cc2)o1,enzyme activity,inhibitor,,1 µM,remaining activity,99%
COc1ccc2cc(OCC3(C(=O)O)CN(C(=O)c4ccc(F)cc4)C3)ccc2c1,cell-free assay,,competition with immobilised ligand,1 µM,remaining binding,100%
CNC(=O)c1cc(Oc2ccc(NC(=O)Nc3ccc(Cl)c(C(F)(F)F)c3)cc2)ccn1,enzyme activity,inhibitor,,10 µM,inhibition,56%
FC(F)c1nc2ccccc2n1-c1nc(N2CCOCC2)nc(N2CCOCC2)n1,enzyme activity,inhibitor,,10 µM,remaining activity,87%
N#CCCc1ccc2c(c1)-c1[nH]c3ccc([N+](=O)[O-])cc3c1CC(=O)N2,cell-free assay,,,0.5 µM,remaining signal,85.2%
Oc1cccc(-c2nc(N3CCOCC3)c3oc4ncccc4c3n2)c1,enzyme activity,inhibitor,,10 µM,remaining activity,103%
CC(C)(C)c1nc(-c2cccc(NS(=O)(=O)c3c(F)cccc3F)c2F)c(-c2ccnc(N)n2)s1,enzyme activity,inhibitor,radiometric,1 µM,remaining activity,97%
